Drawing on ChEMBL document CHEMBL5712903, “Limitations of current in vitro models for testing the clinical potential of epigenetic inhibitors for treatment of pediatric ependymoma” (Oncotarget, 2018), this text covers inhibition, IC50 and Activity for three compounds.

Each structure is given as a SMILES string. Calls of active or inactive are those of the source. The calls are words filed in the database; no cut-off is given here. Where only a bound is given, the exact number is not on record here.

A word on the IC50: it is the concentration that inhibits the measured activity by half.

Data set [1] has as its target Histone-lysine N-methyltransferase EZH2 (Homo sapiens) (UniProt Q15910). In words: Inhibition of EZH2 in human EPN9 cells assessed as increase in cell death incubated for 120 hrs by LDH release assay. The data set is classed as cell-based. The gist of the method: (§1)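 GSK343 or vehicle was added to cells plated in 96 wells the previous day. Drug was replenished after 72 hrs, and cell death was measured by LDH release kit at 120 hrs. Each condition in triplicate, three independent repeats.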

Data set [2] has the same target. In words: Inhibition of EZH2 in human EPN1 cells assessed as increase in cell death incubated for 120 hrs by LDH release assay. The data set is classed as cell-based. The gist of the method: as §1
A general note: LDH leaks from cells whose membrane has failed.

Data set [3] shares this target. In words: Inhibition of EZH2 in human BXD-1425EPN cells assessed as increase in cell death incubated for 120 hrs by LDH release assay. The data set is classed as cell-based. The gist of the method: as §1
The target is the same in data set [4]. In words: Inhibition of EZH2 in human DKFZ-EP1 cells assessed as increase in cell death incubated for 120 hrs by LDH release assay. The data set is classed as cell-based. The essentials: as §1
The target is the same in data set [5]. In words: Inhibition of EZH2 in human DKFZ-EP1 cells assessed as increase in decitabine induced cytotoxicity at 2.5 to 40 uM measured after 96 hrs in presence of decitabine by MTT assay. The data set is classed as cell-based. To be noted: dose 2.5-40 µM. The essentials: (§2)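 Cells were pretreated 48 hrs with decitabine, then GSK343 was added and incubation continued for a further 96 hrs before MTT viability was read. Drugs were at a fixed ratio from single-agent IC50s (0.125–4 times IC50). Triplicates, three independent repeats, % versus vehicle.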

Data set [6] shares this target. In words: Inhibition of EZH2 in human BXD-1425EPN cells assessed as increase in decitabine induced cytotoxicity at 2.5 to 80 uM measured after 96 hrs in presence of decitabine by MTT assay. The data set is classed as cell-based. To be noted: dose 2.5-80 µM. The gist of the method: as §2
Data set [7] shares this target. In words: Inhibition of EZH2 in human EPN1 cells assessed as increase in decitabine induced cytotoxicity at 2.5 to 80 uM measured after 96 hrs in presence of decitabine by MTT assay. The data set is classed as cell-based. To be noted: dose 2.5-80 µM. The essentials:
as §2
A general note: Tetrazolium assays rely on reduction of a dye to a coloured formazan, in cell work by metabolically active cells.

The target is the same in data set [8]. In words: Inhibition of EZH2 in human EPN9 cells assessed as increase in decitabine induced cytotoxicity at 2.5 to 80 uM measured after 96 hrs in presence of decitabine by MTT assay. The data set is classed as cell-based. The settings on record: dose 2.5-80 µM. The gist of the method: as §2
Data set [9] is described as follows: Cytotoxicity against human fetal NSC assessed as reduction in cell vaibility incubated for 48 hrs by alamar blue assay. The settings on record: human fetal neural stem cells (NSC).
Data set [10] concerns the target Histone-lysine N-methyltransferase EZH2 (Homo sapiens) (UniProt Q15910). In words: Inhibition of EZH2 in human EPN1 cells assessed as decrease in cell viability at 2.5 to 80 uM incubated for 72 hrs in presence of vorinostat by MTT assay. The settings on record: dose 2.5-80 µM.
Data set [11] has the same target. In words: Inhibition of EZH2 in human BXD-1425EPN cells assessed as decrease in cell viability at 2.5 to 80 uM incubated for 72 hrs in presence of vorinostat by MTT assay. The settings on record: dose 2.5-80 µM.
Data set [12] can be described thus: Antiproliferative activity against human BXD-1425EPN cells assessed as reduction in cell viability incubated for 144 hrs by MTT assay. The data set is classed as functional, cell-based. The gist of the method:
(§3)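 Ependymoma cells were seeded in 96-well plates and left overnight, then given decitabine or DMSO vehicle. Decitabine was replenished at 24 and 48 hrs, and MTT viability was read 144 hrs after the start. BXD-1425EPN and DKFZ-EP1 were grown in DMEM with 10% FBS; EPN1, EPN8, EPN9 and EPN10 in DMEM with 15% FBS. Triplicates, three independent repeats, % viable versus vehicle; IC50 estimated from dose-response curves.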

Data set [13] can be described thus: Antiproliferative activity against human DKFZ-EP1 cells assessed as reduction in cell viability incubated for 144 hrs by MTT assay. The data set is classed as functional, cell-based. To be noted: DKFZ-EP1, 144 h. The essentials:
as §3

A short description of data set [14]: Antiproliferative activity against human EPN1 cells assessed as reduction in cell viability incubated for 144 hrs by MTT assay. The data set is classed as functional, cell-based. The settings on record: EPN1, 144 h. The essentials:
as §3

The nature of data set [15]: Antiproliferative activity against human EPN8 cells assessed as reduction in cell viability incubated for 144 hrs by MTT assay. To be noted: EPN8, 144 h. The data set is classed as functional, cell-based. The essentials:
as §3

Data set [16] in a line: Antiproliferative activity against human EPN9 cells assessed as reduction in cell viability incubated for 144 hrs by MTT assay. To be noted: EPN9, 144 h. The data set is classed as functional, cell-based. The essentials:
as §3

The nature of data set [17]: Antiproliferative activity against human EPN10 cells assessed as reduction in cell viability incubated for 144 hrs by MTT assay. The data set is classed as functional, cell-based. To be noted: EPN10, 144 h. The gist of the method:
as §3

In another data set the test system is BXD-1425EPN. In words: Induction of cell death in human BXD-1425EPN cells incubated for 144 hrs by LDH release assay. The data set is classed as functional, cell-based. The gist of the method: (§4)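 LDH cytotoxicity kit read-out of cell death after 144 hrs of decitabine or vehicle exposure. Cells were plated in 96 wells and left overnight before dosing, with decitabine replenished at 24 and 48 hrs. Triplicates in three independent repeats. All drugs were dissolved in DMSO.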

In a further data set the test system is DKFZ-EP1. In words: Induction of cell death in human DKFZ-EP1 cells incubated for 144 hrs by LDH release assay. The data set is classed as functional, cell-based. The essentials:
as §4

The next data set relates to EPN1. In words: Induction of cell death in human EPN1 cells incubated for 144 hrs by LDH release assay. The data set is classed as functional, cell-based. The gist of the method:
as §4

The next data set deals with EPN9. In words: Induction of cell death in human EPN9 cells incubated for 144 hrs by LDH release assay. The data set is classed as functional, cell-based. The essentials:
as §4

Sequence of Histone-lysine N-methyltransferase EZH2 (Homo sapiens) (Q15910 whole entry, looked up): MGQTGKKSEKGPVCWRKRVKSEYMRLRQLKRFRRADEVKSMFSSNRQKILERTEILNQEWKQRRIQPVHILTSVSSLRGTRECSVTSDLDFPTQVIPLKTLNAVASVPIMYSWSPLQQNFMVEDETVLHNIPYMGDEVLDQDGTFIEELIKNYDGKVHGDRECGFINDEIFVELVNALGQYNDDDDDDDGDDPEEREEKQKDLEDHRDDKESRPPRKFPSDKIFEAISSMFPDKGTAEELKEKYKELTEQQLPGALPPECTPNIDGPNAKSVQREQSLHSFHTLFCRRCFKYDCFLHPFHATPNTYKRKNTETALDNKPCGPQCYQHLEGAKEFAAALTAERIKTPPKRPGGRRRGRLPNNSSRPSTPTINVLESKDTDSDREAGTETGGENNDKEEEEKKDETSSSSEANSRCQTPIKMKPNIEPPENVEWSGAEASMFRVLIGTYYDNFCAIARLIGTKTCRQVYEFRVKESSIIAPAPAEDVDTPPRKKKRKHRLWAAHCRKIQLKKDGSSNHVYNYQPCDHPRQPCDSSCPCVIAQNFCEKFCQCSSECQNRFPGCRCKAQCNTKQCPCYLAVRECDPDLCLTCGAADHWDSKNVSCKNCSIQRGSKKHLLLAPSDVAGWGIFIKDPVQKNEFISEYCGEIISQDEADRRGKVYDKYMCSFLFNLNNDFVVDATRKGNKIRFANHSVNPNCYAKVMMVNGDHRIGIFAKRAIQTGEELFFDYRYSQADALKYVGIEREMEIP

In the case of `CCCc1cc(C)[nH]c(=O)c1CNC(=O)c1cc(-c2ccnc(N3CCN(C)CC3)c2)cc2c1cnn2C(C)C`, the inhibition result in data set [1], in data set [2], in data set [3], in [4], in data set [10] and in data set [11] was “Active” each time. Further, the inhibition result in data set [5], in data set [6], in data set [7] and in [8] was “inactive” in each case. In addition, the IC50 at 48 h in data set [9] came to 9000 nM.
In the case of `Nc1ncn([C@H]2C[C@H](O)[C@@H](CO)O2)c(=O)n1` [DECITABINE], the IC50 in data set [12] is 400 nM; in data set [13], ≥ 50 nM; in [14] it was ≥ 50 nM; in [15] it was 50 nM; in data set [16], ≥ 50 nM; in [17] it was ≥ 50 nM. For the same compound, the outcome in the data set with BXD-1425EPN, in the data set on DKFZ-EP1, in the data set on EPN1 and with EPN9 was inactive.
Take `Cc1[nH]c2ccccc2c1CCNCc1ccc(/C=C/C(=O)NO)cc1` [PANOBINOSTAT]: in data set [9], the IC50 at 48 h stood at 80 nM.
